Source: ChEMBL document CHEMBL1148952, “A new ene-triyne antibiotic from the fungus Baeospora myosura” (2004)
Values after ≈ are worked out from the molar mass of the structure shown. Active and inactive are the calls of the source. The calls are words filed in the database; no cut-off is given here.

Columns and labels:
Staphylococcus aureus [1] = assay: Antimicrobial activity against methicillin-sensitive Staphylococcus aureus after 20 hrs; type: functional
Summary of the method: (§1)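 Broth MIC determination in cation-adjusted Mueller-Hinton broth, inoculum 10^5 cfu/mL, incubated 35 °C for 20 h.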

Staphylococcus aureus [2] = assay: Antimicrobial activity against methicillin-sensitive Staphylococcus aureus after 20 hrs in presence of 50% serum; type: functional
Staphylococcus aureus [3] = assay: Antimicrobial activity against methicillin-resistant Staphylococcus aureus after 20 hrs; type: functional; summary of the method: as §1
Staphylococcus aureus [4] = assay: Antimicrobial activity against methicillin-resistant coagulase negative Staphylococcus aureus after 20 hrs; type: functional; summary of the method: as §1
Enterococcus faecalis = assay: Antimicrobial activity against vancomycin-sensitive Enterococcus faecalis after 20 hrs; type: functional
Summary of the method: (§2)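 Broth MIC in cation-adjusted Mueller-Hinton broth. Inoculum 10^5 cfu/mL, incubated 35 °C for 20 h. Test material was held as a DMSO stock, with concentration set by UV absorbance at 325 nm of a MeOH dilution (ε = 2 × 10^4 M-1 cm-1).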

Enterococcus faecium = assay: Antimicrobial activity against vancomycin-resistant Enterococcus faecium after 20 hrs; type: functional; summary of the method: as §1
Streptococcus pneumoniae [5] = assay: Antimicrobial activity against Streptococcus pneumoniae after 20 hrs; type: functional
Summary of the method: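 MIC by broth dilution in cation-adjusted Mueller-Hinton broth with 2.5% lysed horse blood. Inoculum 10^5 cfu/mL, 35 °C for 20 h. DMSO stock quantified by UV absorbance at 325 nm.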

Streptococcus pneumoniae [6] = assay: Antimicrobial activity against penicillin-resistant Streptococcus pneumoniae after 20 hrs; type: functional
Summary of the method: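 Broth MIC determination in cation-adjusted Mueller-Hinton broth supplemented with 2.5% lysed horse blood, inoculum 10^5 cfu/mL, incubated 35 °C for 20 h.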

Streptococcus pyogenes = assay: Antimicrobial activity against Streptococcus pyogenes after 20 hrs; type: functional
Priestia megaterium = assay: Antimicrobial activity against Bacillus megaterium after 20 hrs; type: functional; summary of the method: as §2
Haemophilus influenzae = assay: Antimicrobial activity against Haemophilus influenzae after 20 hrs; type: functional
Summary of the method: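 Haemophilus Test medium broth MIC. Inoculum 10^5 cfu/mL, incubated 35 °C for 20 h. Compound supplied from a DMSO stock quantified by UV absorbance at 325 nm.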

Escherichia coli = assay: Antimicrobial activity against Escherichia coli after 20 hrs; type: functional; summary of the method: as §2
Pseudomonas aeruginosa = assay: Antimicrobial activity against Pseudomonas aeruginosa after 20 hrs; type: functional; summary of the method: as §2
Klebsiella pneumoniae = assay: Antimicrobial activity against Klebsiella pneumoniae after 20 hrs; type: functional; summary of the method: as §2
Candida albicans = assay: Antimicrobial activity against Candida albicans after 24 hrs; type: functional
Summary of the method: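 Yeast MIC in RPMI 1640. Inoculum 10^3 cfu/mL, incubated 35 °C for 24 h. Compound supplied from a DMSO stock quantified by UV absorbance at 325 nm.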

[7] = tested on: coagulase-negative Staphylococcus; assay: Antimicrobial activity against methicillin-resistant coagulase negative Staphylococcus after 20 hrs

Structure (SMILES)	Activity (Staphylococcus aureus [1])	Activity (Staphylococcus aureus [2])	Activity (Staphylococcus aureus [3])	Activity (Staphylococcus aureus [4])	MIC (Staphylococcus aureus [1]) [µg/mL]	MIC (Staphylococcus aureus [2]) [µg/mL]	MIC (Staphylococcus aureus [3]) [µg/mL]	MIC (Enterococcus faecalis) [µg/mL]	MIC (Enterococcus faecium) [µg/mL]	MIC (Streptococcus pneumoniae [5]) [µg/mL]	MIC (Streptococcus pneumoniae [6]) [µg/mL]	MIC (Streptococcus pyogenes) [µg/mL]	MIC (Priestia megaterium) [µg/mL]	MIC (Haemophilus influenzae) [µg/mL]	MIC (Escherichia coli) [µg/mL]	MIC (Pseudomonas aeruginosa) [µg/mL]	MIC (Klebsiella pneumoniae) [µg/mL]	MIC (Candida albicans) [µg/mL]	MIC [7] [µg/mL]
CC(=O)Nc1ccc(C(=O)O)cc1	inactive	inactive	inactive	inactive															
C#CC#CC#C/C=C/C(=O)Nc1ccc(C(=O)O)cc1					0.0005 (≈ 0.0019 µM)	16	0.001 (≈ 0.0038 µM)	0.12 (≈ 0.456 µM)	0.015 (≈ 0.057 µM)	8 (≈ 30.4 µM)	16 (≈ 60.8 µM)	0.008 (≈ 0.0304 µM)	4 (≈ 15.2 µM)	0.5 (≈ 1.9 µM)	32 (≈ 122 µM)	> 32	> 32	> 32	0.0005 (≈ 0.0019 µM)
CCCCCCCCC(=O)Nc1ccc(C(=O)O)cc1	inactive	inactive	inactive	inactive															
